This is an account of results in ChEMBL document CHEMBL1155063 (Bioorg Med Chem, 2008).

What is called viability is a read-out of living cells in per cent, often relative to untreated cells. A word on the cell viability: it is a read-out of living cells in per cent, often relative to untreated cells. Broadly, the residual activity is the signal under treatment as a percentage of the control signal.

The target in series [1] is T1, Telomerase reverse transcriptase (Homo sapiens, UniProt O14746). In words: Inhibition of telomerase in human H1299 cells at 1 to 20 uM by TRAP assay. Format: cell-based. A digest of the protocol:
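Modified TRAP assay using 2 µg total lysate from H1299 lung cancer cells as the telomerase source. Compounds were tested at 1, 5, 10 and 20 µM. Products were resolved on 10% polyacrylamide gels and stained with SYBR Green. A Taq-polymerase internal control was included, along with positive and negative controls.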

The nature of series [2]: Cytotoxicity against human H1299 cells at 100 uM after 48 hrs by MTT assay realtive to control. Format: functional. Conditions: NCI-H1299, 48 h. The gist of the method: (§1)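 H1299 non-small-cell lung cells were kept in RPMI 1640 with 10% FBS and penicillin/streptomycin at 37 °C under 5% CO2. About 2 × 10^3 cells per well were pre-incubated for 24 h. Compound was added from freshly made DMSO solution diluted in complete medium and left for 48 h. MTT was then added for 4 h at 37 °C, followed by 20% SDS/50% DMF lysis buffer for 16 h at 37 °C, and absorbance read at 550 nm.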

A short description of series [3]: Cytotoxicity against human H1299 cells at 10 uM after 48 hrs by MTT assay realtive to control. The series is classed as functional. The note with it: NCI-H1299, 48 h. A digest of the protocol:
as §1
Background: Tetrazolium assays rely on reduction of a dye to a coloured formazan, in cell work by metabolically active cells.

A short description of series [4]: Cytotoxicity against human TERT immortalized BJ1 cells at 100 uM after 48 hrs by MTT assay relative to control. The series is classed as cell-based, BJ. The gist of the method:
(§2)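 hTERT-immortalized BJ1 fibroblasts were grown in DMEM with 10% FCS, 1 mM pyruvate and 4 mM […]. Cells (about 2 × 10^3 per well) were seeded and held 24 h at 37 °C. Compounds were freshly dissolved in DMSO, diluted into medium and left on the cells 48 h. MTT was added for 4 h, then SDS/DMF lysis buffer for 16 h. Absorbance was read at 550 nm and expressed relative to untreated cells (100%).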

The nature of series [5]: Cytotoxicity against human TERT immortalized BJ1 cells at 10 uM after 48 hrs by MTT assay relative to control. Format: cell-based, BJ. The gist of the method:
as §2

Series [6] is described as follows: Cytotoxicity against human TERT immortalized BJ1 cells at 1 uM after 48 hrs by MTT assay relative to control. The series is classed as cell-based, BJ. The gist of the method: as §2
A short description of series [7]: Cell viability of human H1299 cells at 1 uM after 48 hrs by MTT assay relative to control. Conditions: NCI-H1299, 48 h.
Series [8] deals with T1, Telomerase reverse transcriptase. As to the kind of experiment: Effect on human TERT expressed in H1299 cells at 1 uM after 24 hrs by SEAP assay relative to control.
Series [9] shares this target. As to the kind of experiment: Effect on human TERT expressed in BJ1 cells at 100 uM after 24 hrs by SEAP assay relative to control. Conditions: BJ.
Series [10] shares this target. As to the kind of experiment: Effect on human TERT expressed in H1299 cells at 10 uM after 24 hrs by SEAP assay relative to control.
For series [11] the target is unchanged. In words: Effect on human TERT expressed in H1299 cells at 100 uM after 24 hrs by SEAP assay relative to control.
The target is the same in series [12]. As to the kind of experiment: Effect on human TERT expressed in BJ1 cells at 1 uM after 24 hrs by SEAP assay realtive to control. Conditions: BJ.
Series [13] has the same target. In words: Effect on human TERT expressed in BJ1 cells at 10 uM after 24 hrs by SEAP assay relative to control. The note with it: BJ.

Active and inactive are the calls of the source. The rule behind the calls is not given here.

T1 sequence (O14746 whole entry): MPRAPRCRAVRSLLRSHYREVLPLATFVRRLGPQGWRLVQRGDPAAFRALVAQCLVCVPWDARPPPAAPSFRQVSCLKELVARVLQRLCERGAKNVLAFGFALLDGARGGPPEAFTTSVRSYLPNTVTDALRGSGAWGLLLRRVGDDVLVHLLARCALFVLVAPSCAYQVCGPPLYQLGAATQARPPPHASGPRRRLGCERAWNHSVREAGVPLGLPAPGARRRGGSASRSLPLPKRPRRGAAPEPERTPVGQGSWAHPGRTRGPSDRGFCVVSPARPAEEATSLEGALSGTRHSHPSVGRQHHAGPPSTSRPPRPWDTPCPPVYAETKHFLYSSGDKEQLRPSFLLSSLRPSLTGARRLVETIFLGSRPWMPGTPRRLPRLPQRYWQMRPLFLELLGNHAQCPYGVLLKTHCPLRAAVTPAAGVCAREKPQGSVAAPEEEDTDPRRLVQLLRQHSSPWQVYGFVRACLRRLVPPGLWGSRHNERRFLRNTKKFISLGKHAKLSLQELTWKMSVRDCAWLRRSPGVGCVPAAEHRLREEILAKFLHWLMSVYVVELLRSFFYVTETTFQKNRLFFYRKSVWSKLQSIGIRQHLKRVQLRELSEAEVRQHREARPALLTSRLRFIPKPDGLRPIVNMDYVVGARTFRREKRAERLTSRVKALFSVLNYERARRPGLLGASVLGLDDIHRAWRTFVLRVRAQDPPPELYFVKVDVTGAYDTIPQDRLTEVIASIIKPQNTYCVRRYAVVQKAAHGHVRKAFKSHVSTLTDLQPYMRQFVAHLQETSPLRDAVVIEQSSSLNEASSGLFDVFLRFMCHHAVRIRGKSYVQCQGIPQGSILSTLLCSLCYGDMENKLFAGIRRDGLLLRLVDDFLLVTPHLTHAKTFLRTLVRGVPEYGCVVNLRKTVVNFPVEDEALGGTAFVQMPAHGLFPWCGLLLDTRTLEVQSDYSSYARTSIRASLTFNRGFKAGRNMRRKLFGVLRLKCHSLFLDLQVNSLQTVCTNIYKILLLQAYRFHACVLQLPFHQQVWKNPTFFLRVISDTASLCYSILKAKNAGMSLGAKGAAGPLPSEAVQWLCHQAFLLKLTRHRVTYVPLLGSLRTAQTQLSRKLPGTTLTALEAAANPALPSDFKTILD

For the compound `CCNCCC(=O)Nc1ccc2c(c1)C(=O)c1cc(NC(=O)CCNCC)ccc1C2=O`, the result in series [1] was Active. In addition, the viability at 100 µM in series [2] was determined as 34%. Besides, the viability at 10 µM in [3] is 59%. Also, in series [4], the viability at 48 h, 100 µM was determined as 42%. Further, in [5], the viability at 48 h, 10 µM worked out at 73%. The viability at 48 h, 1 µM in series [6] worked out at 82%. Moreover, the cell viability at 1 µM in series [7] amounted to 86%. Besides, the residual activity in series [8] amounted to 68%; in [9], 97%; in [10], 33%; in series [11], 22%.

For `O=C(CCc1ccccc1)Nc1ccc2c(c1)C(=O)c1cc(NC(=O)CCc3ccccc3)ccc1C2=O`, the viability at 100 µM in series [2] amounted to 76%. Further, the viability at 10 µM in series [3] was 94%. Besides, in [4], the viability at 48 h, 100 µM worked out at 44%. Also, the viability at 48 h, 10 µM in series [5] was 44%. Moreover, the viability at 48 h, 1 µM in series [6] was 89%. Besides, the cell viability at 1 µM in [7] stood at 102%. In addition, the residual activity in series [12] was determined as 74%; in series [13], 92%; in series [8] it was 89%; in series [9], 43%; in series [10] it was 79%; in series [11], 61%.

Take `CCCNCCC(=O)Nc1ccc2c(c1)C(=O)c1cc(NC(=O)CCNCCC)ccc1C2=O`: the outcome in series [1] was Active. Moreover, the viability at 100 µM in series [2] is 13%. The viability at 10 µM in series [3] amounted to 50%. In addition, the viability at 48 h, 100 µM in [4] was determined as 38%. The viability at 48 h, 10 µM in series [5] was found to be 65%. Moreover, the viability at 48 h, 1 µM in series [6] is 75%. The cell viability at 1 µM in series [7] stood at 80%. The residual activity in [13] is 133%; in series [8], 52%; in series [10] it was 22%; in series [11], 13%.

On to `O=C1c2ccc(NC(=O)C3CCCCC3)cc2C(=O)c2cc(NC(=O)C3CCCCC3)ccc21`, for which, in series [2], the viability at 100 µM stood at 52%. Besides, in series [3], the viability at 10 µM is 63%. Moreover, the viability at 48 h, 100 µM in series [4] was found to be 64%. Besides, the viability at 48 h, 10 µM in series [5] stood at 76%. Moreover, the viability at 48 h, 1 µM in series [6] stood at 87%. In addition, the cell viability at 1 µM in series [7] was found to be 90%. Moreover, the residual activity in [12] is 14%; in series [13], 14%; in [8], 96%; in [9] it was 22%; in series [10] it was 93%; in series [11] it was 80%.

Regarding `CCCCNCC(=O)Nc1ccc2c(c1)C(=O)c1cc(NC(=O)CNCCCC)ccc1C2=O`, the viability at 100 µM in series [2] was determined as 15%. The viability at 10 µM in [3] turned out to be 17%. For the same compound, the viability at 48 h, 100 µM in series [4] was 43%. The viability at 48 h, 10 µM in series [5] was determined as 41%. Also, the viability at 48 h, 1 µM in series [6] worked out at 103%. In series [7], the cell viability at 1 µM worked out at 91%. Besides, the residual activity in series [12] worked out at 27%; in [13], 24%; in [8] it was 77%; in series [9], 80%; in [10], 26%; in series [11] it was 20%.

As to `CC(C)NCC(=O)Nc1ccc2c(c1)C(=O)c1cc(NC(=O)CNC(C)C)ccc1C2=O`, in [2], the viability at 100 µM is 6%. In addition, the viability at 10 µM in series [3] was 26%. The viability at 48 h, 100 µM in series [4] was 39%. The viability at 48 h, 10 µM in [5] worked out at 41%. Moreover, the viability at 48 h, 1 µM in [6] stood at 89%. Besides, the cell viability at 1 µM in series [7] worked out at 78%. Further, the residual activity in [12] was 79%; in [13], 55%; in [8], 73%; in series [9] it was 45%; in [10], 28%; in series [11], 21%.

On to `CN1CCN(CC(=O)Nc2ccc3c(c2)C(=O)c2cc(NC(=O)CN4CCN(C)CC4)ccc2C3=O)CC1`, for which the viability at 100 µM in series [2] stood at 37%. In addition, the viability at 10 µM in series [3] was 71%. Further, the viability at 48 h, 100 µM in series [4] is 47%. For the same compound, the viability at 48 h, 10 µM in series [5] turned out to be 69%. Also, in series [6], the viability at 48 h, 1 µM is 86%. For the same compound, the cell viability at 1 µM in [7] turned out to be 90%. The residual activity in series [12] came to 61%; in series [13], 68%; in series [8], 76%; in series [9] it was 97%; in [10] it was 50%; in [11] it was 23%.

Turning to `O=C(CN1CCCCC1)Nc1ccc2c(c1)C(=O)c1cc(NC(=O)CN3CCCCC3)ccc1C2=O`, the viability at 100 µM in [2] was 35%. Besides, the viability at 10 µM in series [3] came to 37%. In addition, in series [4], the viability at 48 h, 100 µM stood at 22%. For the same compound, in series [5], the viability at 48 h, 10 µM was determined as 78%. The viability at 48 h, 1 µM in series [6] came out at 89%. In [7], the cell viability at 1 µM amounted to 50%. Also, the residual activity came out at 118% in series [12]; 121% in [13]; 74% in [8]; 103% in series [9]; 69% in series [10]; 63% in series [11].

Regarding `CCCCNCCC(=O)Nc1ccc2c(c1)C(=O)c1cc(NC(=O)CCNCCCC)ccc1C2=O`, in series [2], the viability at 100 µM came out at 14%. Further, the viability at 10 µM in series [3] was determined as 52%. For the same compound, the viability at 48 h, 100 µM in [4] was determined as 40%. Besides, in series [5], the viability at 48 h, 10 µM stood at 70%. Also, the viability at 48 h, 1 µM in series [6] is 80%. For the same compound, the cell viability at 1 µM in series [7] was found to be 82%. Also, the residual activity in series [12] was 88%; in series [13], 95%; in series [8] it was 56%; in [9], 111%; in [10] it was 33%; in series [11], 22%.

In the case of `O=C(Cc1ccccc1)Nc1ccc2c(c1)C(=O)c1cc(NC(=O)Cc3ccccc3)ccc1C2=O`, the viability at 100 µM in [2] was found to be 75%. In addition, the viability at 10 µM in series [3] turned out to be 96%. The viability at 48 h, 100 µM in series [4] is 86%. Further, the viability at 48 h, 10 µM in series [5] came out at 80%. The viability at 48 h, 1 µM in series [6] was 93%. Further, the cell viability at 1 µM in [7] is 106%. Also, the residual activity amounted to 85% in series [12]; 79% in series [13]; 97% in series [8]; 40% in series [9]; 91% in series [10]; 80% in [11].

Turning to `CCC(=O)Nc1ccc2c(c1)C(=O)c1cc(NC(=O)CC)ccc1C2=O`, in series [2], the viability at 100 µM came to 35%. The viability at 10 µM in [3] amounted to 38%. Further, the viability at 48 h, 100 µM in series [4] came out at 48%. Also, in series [5], the viability at 48 h, 10 µM is 57%. Moreover, the viability at 48 h, 1 µM in [6] was 77%. Moreover, the cell viability at 1 µM in [7] was found to be 70%. The residual activity was 78% in series [12]; 64% in series [13]; 90% in [8]; 51% in series [9]; 95% in [10]; 85% in [11].

On to `CCN(CC)CC(=O)Nc1ccc2c(c1)C(=O)c1cc(NC(=O)CN(CC)CC)ccc1C2=O`, for which the viability at 100 µM in series [2] stood at 25%. Moreover, in series [3], the viability at 10 µM was found to be 47%. Also, in series [4], the viability at 48 h, 100 µM came out at 50%. For the same compound, the viability at 48 h, 10 µM in [5] is 67%. Also, the viability at 48 h, 1 µM in [6] amounted to 116%. Moreover, in [7], the cell viability at 1 µM is 101%. For the same compound, the residual activity in series [12] is 26%; in series [13] it was 131%; in series [8], 90%; in series [9], 116%; in series [10], 61%; in series [11], 37%.

For `O=C(CCCCl)Nc1ccc2c(c1)C(=O)c1cc(NC(=O)CCCCl)ccc1C2=O`, the viability at 100 µM in series [2] was 22%. Moreover, the viability at 10 µM in series [3] was 40%. Moreover, in series [4], the viability at 48 h, 100 µM was 58%. In addition, in [5], the viability at 48 h, 10 µM is 62%. Besides, in series [6], the viability at 48 h, 1 µM was determined as 72%. Besides, the cell viability at 1 µM in series [7] amounted to 84%. Further, the residual activity in series [12] stood at 13%; in series [13] it was 42%; in series [8], 88%; in series [9], 75%; in series [10], 86%; in [11], 78%.
